Results taken from ChEMBL document CHEMBL1287651, “Synthesis and in vitro antibacterial activity of fluoroquinolone derivatives containing 3-(N'-alkoxycarbamimidoyl)-4-(alkoxyimino) pyrrolidines” (2010).
≈ marks a conversion by molar mass, not a printed value.

Experiments:
Assay type in all cases: functional
Staphylococcus aureus [1] = experiment: Antibacterial activity against Staphylococcus aureus ATCC […] after 18 to 24 hrs by twofold serial dilution method
Procedure, shortened: (§1)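 MIC determined by the standard twofold serial dilution method on agar media, screening against Gram-positive and Gram-negative strains. Levofloxacin and gemifloxacin were run alongside as reference drugs.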

Staphylococcus aureus [2] = experiment: Antibacterial activity against methicillin-resistant Staphylococcus aureus 08-1 after 18 to 24 hrs by twofold serial dilution method
Procedure, shortened: (§2)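 Standard twofold serial agar dilution method on agar media for MIC determination. Screened against representative Gram-positive and Gram-negative strains. Levofloxacin and GMFX served as control drugs.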

Staphylococcus aureus [3] = experiment: Antibacterial activity against methicillin-sensitive Staphylococcus aureus 08-2 after 18 to 24 hrs by twofold serial dilution method; procedure, shortened: as §2
[4] = tested on: Staphylococcus epidermidis; experiment: Antibacterial activity against methicillin-resistant Staphylococcus epidermidis 09-2 after 18 to 24 hrs by twofold serial dilution method; procedure, shortened: as §2
[5] = tested on: Staphylococcus epidermidis; experiment: Antibacterial activity against methicillin-resistant Staphylococcus epidermidis 09-3 after 18 to 24 hrs by twofold serial dilution method; procedure, shortened: as §2
[6] = tested on: Staphylococcus epidermidis; experiment: Antibacterial activity against methicillin-resistant Staphylococcus epidermidis 09-4 after 18 to 24 hrs by twofold serial dilution method; procedure, shortened: as §2
[7] = tested on: Staphylococcus epidermidis; experiment: Antibacterial activity against methicillin-sensitive Staphylococcus epidermidis 09-3 after 18 to 24 hrs by twofold serial dilution method; procedure, shortened: as §2
[8] = tested on: Staphylococcus epidermidis; experiment: Antibacterial activity against methicillin-sensitive Staphylococcus epidermidis 09-6 after 18 to 24 hrs by twofold serial dilution method; procedure, shortened: as §2
Streptococcus pneumoniae [9] = experiment: Antibacterial activity against Streptococcus pneumoniae 08-2 after 18 to 24 hrs by twofold serial dilution method; procedure, shortened: as §1
Streptococcus pneumoniae [10] = experiment: Antibacterial activity against Streptococcus pneumoniae 08-4 after 18 to 24 hrs by twofold serial dilution method; procedure, shortened: as §1
Enterococcus faecium [11] = experiment: Antibacterial activity against Enterococcus faecium 08-2 after 18 to 24 hrs by twofold serial dilution method; procedure, shortened: as §1
Enterococcus faecium [12] = experiment: Antibacterial activity against Enterococcus faecium 08-7 after 18 to 24 hrs by twofold serial dilution method; procedure, shortened: as §1
Enterococcus faecalis [13] = experiment: Antibacterial activity against Enterococcus faecalis 08-10 after 18 to 24 hrs by twofold serial dilution method; procedure, shortened: as §1
Enterococcus faecalis [14] = experiment: Antibacterial activity against Enterococcus faecalis 08-12 after 18 to 24 hrs by twofold serial dilution method; procedure, shortened: as §1
Escherichia coli [15] = experiment: Antibacterial activity against Escherichia coli ATCC 25922 after 18 to 24 hrs by twofold serial dilution method; procedure, shortened: as §1
Escherichia coli [16] = experiment: Antibacterial activity against Escherichia coli 08-21 after 18 to 24 hrs by twofold serial dilution method; procedure, shortened: as §1
Escherichia coli [17] = experiment: Antibacterial activity against Escherichia coli 08-22 after 18 to 24 hrs by twofold serial dilution method; procedure, shortened: as §1
Klebsiella pneumoniae [18] = experiment: Antibacterial activity against Klebsiella pneumoniae 09-21 after 18 to 24 hrs by twofold serial dilution method; procedure, shortened: as §1
Klebsiella pneumoniae [19] = experiment: Antibacterial activity against Klebsiella pneumoniae 09-22 after 18 to 24 hrs by twofold serial dilution method; procedure, shortened: as §1
Klebsiella pneumoniae [20] = experiment: Antibacterial activity against Klebsiella pneumoniae 09-23 after 18 to 24 hrs by twofold serial dilution method; procedure, shortened: as §1
Pseudomonas aeruginosa [21] = experiment: Antibacterial activity against Pseudomonas aeruginosa ATCC 27853 after 18 to 24 hrs by twofold serial dilution method; procedure, shortened: as §1
Pseudomonas aeruginosa [22] = experiment: Antibacterial activity against Pseudomonas aeruginosa 09-32 after 18 to 24 hrs by twofold serial dilution method; procedure, shortened: as §1
Pseudomonas aeruginosa [23] = experiment: Antibacterial activity against Pseudomonas aeruginosa 09-33 after 18 to 24 hrs by twofold serial dilution method; procedure, shortened: as §1
Pseudomonas aeruginosa [24] = experiment: Antibacterial activity against Pseudomonas aeruginosa 09-34 after 18 to 24 hrs by twofold serial dilution method; procedure, shortened: as §1
Pseudomonas aeruginosa [25] = experiment: Antibacterial activity against Pseudomonas aeruginosa 09-35 after 18 to 24 hrs by twofold serial dilution method; procedure, shortened: as §1

| Compound | MIC (Staphylococcus aureus [1]) | MIC (Staphylococcus aureus [2]) | MIC (Staphylococcus aureus [3]) | MIC [4] | MIC [6] | MIC [7] | MIC [8] | MIC (Enterococcus faecium [11]) | MIC (Enterococcus faecium [12]) | MIC (Enterococcus faecalis [13]) | MIC (Enterococcus faecalis [14]) | MIC (Escherichia coli [15]) | MIC (Escherichia coli [16]) | MIC (Escherichia coli [17]) | MIC (Klebsiella pneumoniae [18]) | MIC (Klebsiella pneumoniae [19]) | MIC (Klebsiella pneumoniae [20]) | MIC (Pseudomonas aeruginosa [21]) | MIC (Pseudomonas aeruginosa [22]) | MIC (Pseudomonas aeruginosa [25]) | also measured |
| --- | --- | --- | --- | --- | --- | --- | --- | --- | --- | --- | --- | --- | --- | --- | --- | --- | --- | --- | --- | --- | --- |
| CCO/N=C1\CN(c2c(F)cc3c(=O)c(C(=O)O)cn4c3c2OC[C@@H]4C)CC1/C(N)=N\O (stereo not given in full) | 0.25 µg/mL (≈ 0.559 µM) | 0.25 µg/mL (≈ 0.559 µM) | 0.25 µg/mL (≈ 0.559 µM) | 0.5 µg/mL (≈ 1.12 µM) | 0.5 µg/mL (≈ 1.12 µM) | 0.25 µg/mL (≈ 0.559 µM) | 0.25 µg/mL (≈ 0.559 µM) | > 128 µg/mL | > 128 µg/mL | > 128 µg/mL | > 128 µg/mL | > 128 µg/mL | > 128 µg/mL | > 128 µg/mL | > 128 µg/mL | 16 µg/mL (≈ 35.8 µM) | > 128 µg/mL | 32 µg/mL (≈ 71.5 µM) | 64 µg/mL (≈ 143 µM) | 64 µg/mL (≈ 143 µM) | MIC [5]: 0.25 µg/mL (≈ 0.559 µM); MIC (Streptococcus pneumoniae [9]): > 128 µg/mL; MIC (Streptococcus pneumoniae [10]): 16 µg/mL (≈ 35.8 µM); MIC (Pseudomonas aeruginosa [23]): > 128 µg/mL; MIC (Pseudomonas aeruginosa [24]): > 128 µg/mL |
| CCO/N=C1\CN(c2nc3c(cc2F)c(=O)c(C(=O)O)cn3-c2ccc(F)cc2F)CC1/C(N)=N\OCC (stereo not given) | 0.06 µg/mL (≈ 0.113 µM) | 32 µg/mL (≈ 60.1 µM) | 0.06 µg/mL (≈ 0.113 µM) | 0.06 µg/mL (≈ 0.113 µM) | 64 µg/mL (≈ 120 µM) | 32 µg/mL (≈ 60.1 µM) | 32 µg/mL (≈ 60.1 µM) | 128 µg/mL (≈ 240 µM) | 128 µg/mL (≈ 240 µM) | 128 µg/mL (≈ 240 µM) | 128 µg/mL (≈ 240 µM) | 16 µg/mL (≈ 30 µM) | 128 µg/mL (≈ 240 µM) | 128 µg/mL (≈ 240 µM) | 16 µg/mL (≈ 30 µM) | 128 µg/mL (≈ 240 µM) | 128 µg/mL (≈ 240 µM) | 64 µg/mL (≈ 120 µM) | 128 µg/mL (≈ 240 µM) | 128 µg/mL (≈ 240 µM) | MIC [5]: 0.06 µg/mL (≈ 0.113 µM); MIC (Streptococcus pneumoniae [9]): 128 µg/mL (≈ 240 µM); MIC (Streptococcus pneumoniae [10]): 128 µg/mL (≈ 240 µM); MIC (Pseudomonas aeruginosa [23]): 128 µg/mL (≈ 240 µM); MIC (Pseudomonas aeruginosa [24]): 128 µg/mL (≈ 240 µM) |
| CCO/N=C1\CN(c2nc3c(cc2F)c(=O)c(C(=O)O)cn3-c2ccc(F)cc2F)CC1/C(N)=N\OC (stereo not given) | 0.25 µg/mL (≈ 0.482 µM) | 0.25 µg/mL (≈ 0.482 µM) | 0.25 µg/mL (≈ 0.482 µM) | 0.125 µg/mL (≈ 0.241 µM) | 0.25 µg/mL (≈ 0.482 µM) | 0.125 µg/mL (≈ 0.241 µM) | 0.25 µg/mL (≈ 0.482 µM) | > 128 µg/mL | > 128 µg/mL | > 128 µg/mL | > 128 µg/mL | 128 µg/mL (≈ 247 µM) | > 128 µg/mL | > 128 µg/mL | 0.25 µg/mL (≈ 0.482 µM) | 32 µg/mL (≈ 61.7 µM) | 32 µg/mL (≈ 61.7 µM) | 32 µg/mL (≈ 61.7 µM) | > 128 µg/mL | > 128 µg/mL | MIC [5]: 0.25 µg/mL (≈ 0.482 µM); MIC (Streptococcus pneumoniae [9]): 32 µg/mL (≈ 61.7 µM); MIC (Streptococcus pneumoniae [10]): 32 µg/mL (≈ 61.7 µM); MIC (Pseudomonas aeruginosa [23]): > 128 µg/mL; MIC (Pseudomonas aeruginosa [24]): > 128 µg/mL |
| CCO/N=C1\CN(c2c(F)cc3c(=O)c(C(=O)O)cn(CC)c3c2F)CC1/C(N)=N\OCC (stereo not given) | 8 µg/mL (≈ 17.2 µM) | > 128 µg/mL | > 128 µg/mL | > 128 µg/mL | > 128 µg/mL | > 128 µg/mL | > 128 µg/mL | > 128 µg/mL | > 128 µg/mL | > 128 µg/mL | > 128 µg/mL | > 128 µg/mL | > 128 µg/mL | > 128 µg/mL | > 128 µg/mL | > 128 µg/mL | > 128 µg/mL | > 128 µg/mL | > 128 µg/mL | > 128 µg/mL | MIC (Streptococcus pneumoniae [9]): > 128 µg/mL; MIC (Streptococcus pneumoniae [10]): > 128 µg/mL; MIC (Pseudomonas aeruginosa [23]): > 128 µg/mL; MIC (Pseudomonas aeruginosa [24]): > 128 µg/mL |
| CO/N=C1\CN(c2nc3c(cc2F)c(=O)c(C(=O)O)cn3C2CC2)CC1CN (stereo not given) [GEMIFLOXACIN] | 0.125 µg/mL (≈ 0.321 µM) | 0.25 µg/mL (≈ 0.642 µM) | 0.125 µg/mL (≈ 0.321 µM) | 0.125 µg/mL (≈ 0.321 µM) | 0.06 µg/mL (≈ 0.154 µM) | 0.125 µg/mL (≈ 0.321 µM) | 0.25 µg/mL (≈ 0.642 µM) | 16 µg/mL (≈ 41.1 µM) | 2 µg/mL (≈ 5.14 µM) | 16 µg/mL (≈ 41.1 µM) | 16 µg/mL (≈ 41.1 µM) | 4 µg/mL (≈ 10.3 µM) | 16 µg/mL (≈ 41.1 µM) | 2 µg/mL (≈ 5.14 µM) | 16 µg/mL (≈ 41.1 µM) | 8 µg/mL (≈ 20.5 µM) | 8 µg/mL (≈ 20.5 µM) | 2 µg/mL (≈ 5.14 µM) | 0.5 µg/mL (≈ 1.28 µM) | 0.5 µg/mL (≈ 1.28 µM) | MIC [5]: 0.06 µg/mL (≈ 0.154 µM); MIC (Streptococcus pneumoniae [9]): 8 µg/mL (≈ 20.5 µM); MIC (Streptococcus pneumoniae [10]): 0.25 µg/mL (≈ 0.642 µM); MIC (Pseudomonas aeruginosa [23]): 2 µg/mL (≈ 5.14 µM); MIC (Pseudomonas aeruginosa [24]): 0.5 µg/mL (≈ 1.28 µM) |
| C[C@H]1COc2c(N3CCN(C)CC3)c(F)cc3c(=O)c(C(=O)O)cn1c23.C[C@H]1COc2c(N3CCN(C)CC3)c(F)cc3c(=O)c(C(=O)O)cn1c23.O [LEVOFLOXACIN] | 0.06 µg/mL | 0.125 µg/mL | 0.06 µg/mL | 0.25 µg/mL | 0.25 µg/mL | 0.125 µg/mL | 2 µg/mL | 8 µg/mL | 2 µg/mL | 8 µg/mL | 4 µg/mL | 0.125 µg/mL | 16 µg/mL | 16 µg/mL | 8 µg/mL | 16 µg/mL | 8 µg/mL | 0.5 µg/mL | 16 µg/mL | 0.25 µg/mL | MIC [5]: 0.25 µg/mL |
